Results taken from ChEMBL document CHEMBL1134586, “S(+)-4-(1-Phenylethylamino)quinazolines as inhibitors of human immunoglobulin E synthesis: potency is dictated by stereochemistry and atomic point charges at N-1” (J Med Chem, 2001).

Assays:
B-cell = assay: Antiproliferative effects in the human B-cell line transfected with a plasmid in which luciferase gene is under the control of a 630bp, involved in the IL-4 response which induces IgE-GLP activity.; assay type: functional, cell-based
How it was run: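 Viability of the stably transfected BL2 luciferase-reporter clone was measured in cultures run in parallel with the reporter assay. Intact mitochondria were quantified in duplicates, and half-maximal inhibition came from a logistic fit.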

Homo sapiens = organism: Homo sapiens; assay: Direct inhibition of the IgE-Germ line promoter (IGE-GLP-RGA) activity which is responsible in synthesis of IgE in human splenocytes; assay type: functional
How it was run: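 BL2 B-cells were stably transfected with luciferase under a 630 bp IgE-germline promoter fragment and selected in G418. Cells were lysed for dual-luciferase readout in duplicates, and IC₅₀ came from a logistic fit.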

[1] = target: Epidermal growth factor receptor (Homo sapiens, UniProt P00533); assay: Inhibition of EGF-induced Tyrosine phosphorylation in A431 cells expressing EGF-R
Chain of Epidermal growth factor receptor (P00533 whole entry): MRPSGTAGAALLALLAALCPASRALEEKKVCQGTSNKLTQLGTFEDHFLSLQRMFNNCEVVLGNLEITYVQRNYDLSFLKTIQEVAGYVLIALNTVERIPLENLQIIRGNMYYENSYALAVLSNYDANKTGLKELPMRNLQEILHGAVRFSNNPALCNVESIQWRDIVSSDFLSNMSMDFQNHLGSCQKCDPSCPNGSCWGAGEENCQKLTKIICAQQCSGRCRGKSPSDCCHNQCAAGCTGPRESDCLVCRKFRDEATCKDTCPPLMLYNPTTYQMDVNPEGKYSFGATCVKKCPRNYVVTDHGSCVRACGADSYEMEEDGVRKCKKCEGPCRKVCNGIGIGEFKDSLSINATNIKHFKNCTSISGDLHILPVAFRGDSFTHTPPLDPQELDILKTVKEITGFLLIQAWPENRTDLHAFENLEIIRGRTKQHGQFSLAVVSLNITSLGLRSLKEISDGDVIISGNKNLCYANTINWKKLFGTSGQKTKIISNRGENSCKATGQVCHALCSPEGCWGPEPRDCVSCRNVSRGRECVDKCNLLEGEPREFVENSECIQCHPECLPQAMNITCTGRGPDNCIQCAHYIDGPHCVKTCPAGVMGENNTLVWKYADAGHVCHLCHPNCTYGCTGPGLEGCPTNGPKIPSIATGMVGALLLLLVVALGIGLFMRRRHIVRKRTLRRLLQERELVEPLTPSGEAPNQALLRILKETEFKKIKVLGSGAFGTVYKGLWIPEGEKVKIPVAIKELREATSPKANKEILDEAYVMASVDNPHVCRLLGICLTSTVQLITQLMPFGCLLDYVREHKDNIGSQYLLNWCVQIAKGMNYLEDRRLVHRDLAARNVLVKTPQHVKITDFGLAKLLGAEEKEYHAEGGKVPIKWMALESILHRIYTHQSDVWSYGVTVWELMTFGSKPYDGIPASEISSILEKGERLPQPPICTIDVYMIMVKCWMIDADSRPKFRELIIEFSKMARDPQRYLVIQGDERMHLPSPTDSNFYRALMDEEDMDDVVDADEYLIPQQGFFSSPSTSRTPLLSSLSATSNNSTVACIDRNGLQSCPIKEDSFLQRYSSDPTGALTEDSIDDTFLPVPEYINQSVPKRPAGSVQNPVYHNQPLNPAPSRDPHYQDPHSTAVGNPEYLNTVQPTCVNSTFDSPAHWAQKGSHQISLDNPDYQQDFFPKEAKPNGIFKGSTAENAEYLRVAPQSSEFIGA

Compound	IC50 (Homo sapiens)	IC50 [1]	IC50 (B-cell)
c1ccc(CNc2ncnc3ccccc23)cc1	> 2000 nM		> 2000 nM
C[C@H](Nc1ncnc2ccccc12)C1CCCCC1	81 nM		> 2000 nM
c1ccc2c(c1)CC[C@@H]2Nc1ncnc2ccccc12	> 2000 nM		> 2000 nM
c1ccc2c(c1)CC[C@H]2Nc1ncnc2ccccc12	1020 nM		> 2000 nM
CSc1nccc(N[C@@H](C)c2ccccc2)n1	931 nM		> 2000 nM
Cc1cc(N[C@@H](C)c2ccccc2)c2ccccc2n1	> 2000 nM		> 2000 nM
C[C@@H](Nc1ncnc2ccccc12)C1CCCCC1	> 2000 nM		> 2000 nM
C[C@H](Nc1[nH]cnc2c3ccccc3nc1-2)c1ccccc1		50 nM	
c1ccc(Nc2ncnc3ccccc23)cc1	> 2000 nM		> 2000 nM
Cc1cc2c(N[C@@H](C)c3ccccc3)[nH]cnc-2n1	> 2000 nM		> 2000 nM
Cc1cc(N[C@@H](C)c2ccccc2)nc(N)n1	> 2000 nM		> 2000 nM
CC(c1ccccc1)N(C)c1ncnc2ccccc12 (centres undefined)	> 2000 nM		> 2000 nM
C[C@H](Nc1ccnc2ccccc12)c1ccccc1	701 nM		> 2000 nM

Continued, in another order:

IC50 (Homo sapiens)	IC50 [1]	Compound	IC50 (B-cell)
> 2000 nM		Cc1csc2c(N[C@@H](C)c3ccccc3)ncnc12	> 2000 nM
72 nM		C[C@H](Nc1ncnc2ccccc12)c1ccc(Br)cc1	> 2000 nM
127 nM		C[C@H](Nc1ncnc2ccccc12)c1ccccc1	> 2000 nM
23 nM		COc1cccc([C@H](C)Nc2ncnc3ccccc23)c1	> 2000 nM
46 nM		Cc1ccc([C@H](C)Nc2ncnc3ccccc23)cc1	> 2000 nM
> 2000 nM		C[C@@H](Nc1ncnc2ccccc12)c1ccccc1	> 2000 nM
> 2000 nM		C[C@H](Nc1[nH]cnc2ncnc1-2)c1ccccc1	> 2000 nM
130 nM		Cc1csc2ncnc(N[C@@H](C)c3ccccc3)c12	1480 nM
370 nM		C[C@H](Nc1ncnc2sccc12)c1ccccc1	> 2000 nM
45 nM		COc1ccc([C@H](C)Nc2ncnc3ccccc23)cc1	> 2000 nM
> 2000 nM		C[C@@H](Nc1ncnc2ccccc12)c1ccc2ccccc2c1	> 2000 nM
14 nM		C[C@H](Nc1ncnc2ccccc12)c1ccc2ccccc2c1	1630 nM
147 nM		CC[C@H](Nc1ncnc2ccccc12)c1ccccc1	> 2000 nM
> 2000 nM		C[C@H](Nc1nccc2ccccc12)c1ccccc1	> 2000 nM
149 nM		OC[C@H](Nc1ncnc2ccccc12)c1ccccc1	> 2000 nM
> 2000 nM		COc1cc2ncnc(N[C@@H](C)c3ccccc3)c2cc1OC	> 2000 nM
> 2000 nM		C[C@H](Nc1ncnc2ccsc12)c1ccccc1	> 2000 nM
